One block for each molecule: values may come before it. Calls of active or inactive are those of the source. The calls are words filed in the database; no cut-off is given here.
Columns and labels:
[1] = test system: Schizosaccharomyces pombe; test: Inhibition of tubulin in Schizosaccharomyces pombe TY27 overexpressing GFP-HSET assessed as growth restoring activity incubated for 3 days by agar plate-based method
Procedure, shortened: (§1)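 Fission yeast TY27: drug-sensitive YA8 background (h+ bfr1::ura4+ pmd1::hisG leu1 ura4) carrying the pREP41-GFP-HSET plasmid, with the pREP41-GFP vector strain TY26 alongside. Simple plate assay on rich YE5S agar plates, read as restoration of growth of the HSET-overproducing cells. Screened set included SCADS Inhibitor Kits and inhibitors aimed at tubulin or Eg5.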

[2] = test system: Schizosaccharomyces pombe; test: Inhibition of HSET in Schizosaccharomyces pombe TY27 overexpressing GFP-HSET assessed as inhibition of HSET overproduction-induced lethal growth defects by measuring growth restoring activity incubated for 3 days by agar plate-based method; procedure, shortened: as §1
[3] = test system: Schizosaccharomyces pombe; test: Inhibition of HSET in Schizosaccharomyces pombe TY27 overexpressing GFP-HSET assessed as inhibition of HSET overproduction-induced lethality by measuring cell growth at 3.3 uM incubated for 2 to 3 days (reference value: 5%); set-up: scale not given: the % may be the effect or the level left
[4] = test system: Schizosaccharomyces pombe; test: Inhibition of HSET in Schizosaccharomyces pombe TY27 overexpressing GFP-HSET assessed as inhibition of HSET overproduction-induced lethality by measuring cell viability at 3.3 uM incubated for 2 to 3 days relative to control
[5] = test system: Schizosaccharomyces pombe; test: (§2) Inhibition of HSET in Schizosaccharomyces pombe TY27 overexpressing GFP-HSET assessed as reversion of HSET-induced lethal abnormal monopolar spindle formation to bipolar formation by measuring cells containing monopolar spindles at 0.1 ug/ml incubated for 2 days by wide field inverted epifluorescence microscopic method (reference value: 76%); set-up: scale not given: the % may be the effect or the level left
[6] = test system: Schizosaccharomyces pombe; test: as §2, with “1” for “0.1”; set-up: scale not given: the % may be the effect or the level left
MDA-MB-231 = test: Antiproliferative activity against human MDA-MB-231 cells assessed as inhibition of cell viability incubated for 48 hrs by MTT assay; assay type: functional, cell-based; conditions: MDA-MB-231, 48 h
WI-38 = test: Antiproliferative activity against human WI38 cells assessed as inhibition of cell viability incubated for 48 hrs by MTT assay; assay type: functional, cell-based; conditions: WI-38, 48 h
[7] = target: T1, Kinesin-like protein KIFC1 (Homo sapiens) (UniProt Q9BW19); test: (§3) Inhibition of HSET in human MDA-MB-231 cells overexpressing HSET and possessing supernumerary centrosomes assessed as inhibition of centrosome clustering by measuring increase in multipolar spindle formation at 250 uM incubated for 24 hrs by Hoechst 33342 staining based fluorescence microscopic method; assay type: cell-based
T1 sequence (whole entry): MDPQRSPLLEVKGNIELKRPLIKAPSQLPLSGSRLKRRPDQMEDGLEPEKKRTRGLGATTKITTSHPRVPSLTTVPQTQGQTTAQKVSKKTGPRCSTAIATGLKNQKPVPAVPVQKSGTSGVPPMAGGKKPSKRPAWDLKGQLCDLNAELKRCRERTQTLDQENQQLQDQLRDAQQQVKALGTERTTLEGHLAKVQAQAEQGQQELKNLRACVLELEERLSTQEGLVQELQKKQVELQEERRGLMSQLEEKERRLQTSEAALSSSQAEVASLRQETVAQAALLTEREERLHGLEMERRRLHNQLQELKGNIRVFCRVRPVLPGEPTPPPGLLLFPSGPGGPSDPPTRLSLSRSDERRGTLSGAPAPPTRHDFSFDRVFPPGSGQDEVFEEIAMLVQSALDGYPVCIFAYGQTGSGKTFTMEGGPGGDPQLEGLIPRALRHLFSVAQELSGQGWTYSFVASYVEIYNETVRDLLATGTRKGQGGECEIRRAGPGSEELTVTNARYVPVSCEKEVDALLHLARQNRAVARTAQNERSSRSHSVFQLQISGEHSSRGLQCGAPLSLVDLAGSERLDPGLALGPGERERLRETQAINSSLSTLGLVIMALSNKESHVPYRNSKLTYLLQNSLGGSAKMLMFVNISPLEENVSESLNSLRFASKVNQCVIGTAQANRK

[8] = test system: Schizosaccharomyces pombe; test: Inhibition of HSET in Schizosaccharomyces pombe TY27 overexpressing GFP-HSET assessed as inhibition of HSET overproduction-induced lethality by measuring increase in cell viability at 3.3 uM incubated for 2 to 3 days relative to control
[9] = test system: Schizosaccharomyces pombe; test: Inhibition of Eg5 in Schizosaccharomyces pombe TY27 overexpressing GFP-HSET assessed as growth restoring activity incubated for 3 days by agar plate-based method; procedure, shortened: as §1
[10] = test system: Schizosaccharomyces pombe; test: Inhibition of HSET in Schizosaccharomyces pombe TY27 overexpressing GFP-HSET assessed as inhibition of HSET overproduction-induced lethal growth defects by measuring growth restoring activity at 25 ng/spot incubated for 3 days by agar plate-based method; procedure, shortened: as §1
[11] = test system: Schizosaccharomyces pombe; test: Inhibition of HSET in Schizosaccharomyces pombe TY27 overexpressing GFP-HSET assessed as inhibition of HSET overproduction-induced lethality by measuring cell growth at 0.25 uM incubated for 2 to 3 days (reference value: 8%); set-up: scale not given: the % may be the effect or the level left
[12] = test system: Schizosaccharomyces pombe; test: Inhibition of HSET in Schizosaccharomyces pombe TY27 overexpressing GFP-HSET assessed as inhibition of HSET overproduction-induced lethality by measuring cell viability at 0.25 uM incubated for 2 to 3 days relative to control
[13] = test system: Schizosaccharomyces pombe; test: as §2, with “0.01” for “0.1”; set-up: scale not given: the % may be the effect or the level left
[14] = target: T1, Kinesin-like protein KIFC1 (Homo sapiens); test: as §3, with “bipolar” for “increase in multipolar”, “20” for “250”, “method relative to control” for “method”; assay type: cell-based; set-up: scale not given: the % may be the effect or the level left
[15] = target: T1, Kinesin-like protein KIFC1 (Homo sapiens); test: as §3, with “bipolar” for “increase in multipolar”, “40” for “250”, “method relative to control” for “method”; assay type: cell-based; set-up: scale not given: the % may be the effect or the level left
[16] = target: T1, Kinesin-like protein KIFC1 (Homo sapiens); test: as §3, with “20” for “250”, “method relative to control” for “method”; assay type: cell-based; set-up: scale not given: the % may be the effect or the level left
[17] = target: T1, Kinesin-like protein KIFC1 (Homo sapiens); test: as §3, with “40” for “250”, “method relative to control” for “method”; assay type: cell-based; set-up: scale not given: the % may be the effect or the level left
[18] = target: T1, Kinesin-like protein KIFC1 (Homo sapiens); test: Inhibition of HSET in human MDA-MB-231 cells overexpressing HSET and possessing supernumerary centrosomes assessed as inhibition of centrosome clustering by measuring increase in multipolar spindle formation incubated for 24 hrs by Hoechst 33342 staining based fluorescence microscopic method; assay type: cell-based
[19] = test system: Schizosaccharomyces pombe; test: Inhibition of HSET in Schizosaccharomyces pombe TY27 overexpressing GFP-HSET assessed as inhibition of HSET overproduction-induced lethality by measuring increase in cell viability at 0.25 uM incubated for 2 to 3 days relative to control
[20] = test system: Schizosaccharomyces pombe; test: Inhibition of HSET in Schizosaccharomyces pombe TY27 overexpressing GFP-HSET assessed as inhibition of HSET overproduction-induced lethal growth defects by measuring growth restoring activity at 6.25 to 50 ug/spot incubated for 3 days by agar plate-based method; procedure, shortened: as §1
[21] = test system: Schizosaccharomyces pombe; test: Inhibition of HSET in Schizosaccharomyces pombe TY27 overexpressing GFP-HSET assessed as inhibition of HSET overproduction-induced lethality by measuring cell growth at 2.8 uM incubated for 2 to 3 days (reference value: 6%); set-up: scale not given: the % may be the effect or the level left
[22] = test system: Schizosaccharomyces pombe; test: Inhibition of HSET in Schizosaccharomyces pombe TY27 overexpressing GFP-HSET assessed as inhibition of HSET overproduction-induced lethality by measuring cell viability at 2.8 uM incubated for 2 to 3 days relative to control
[23] = test system: Schizosaccharomyces pombe; test: Inhibition of HSET in Schizosaccharomyces pombe TY27 overexpressing GFP-HSET assessed as inhibition of HSET overproduction-induced lethality by measuring increase in cell viability at 2.8 uM incubated for 2 to 3 days relative to control

Structure (SMILES): COC(=O)Nc1nc2cc(C(=O)c3cccs3)ccc2[nH]1
inhibition [1]: inactive

Structure (SMILES): CC1=CCC[C@@H]2[C@@](C)(CC/C(C)=C/C(=O)O)[C@H](C)CC[C@@]12C [KOLAVENIC ACID]
growth restoration (qualitative) [2]: Dose-dependent effect
Activity [3]: 8%
Activity [4]: 59%
Activity [5]: 50%
Activity [6]: 7%
IC50 (MDA-MB-231): 272 µM
IC50 (WI-38): 265 µM
inhibition [7]: inactive
fold change (FC) [8]: > 2

Structure (SMILES): CCOC(=O)C1=C(C)NC(=S)NC1c1cccc(O)c1 (centres undefined)
inhibition [9]: inactive

Structure (SMILES): CCCc1cc(C(=O)N[C@H](Cc2ccc(-c3cccc(OC(F)(F)F)c3)nc2)C(=O)N[C@@H]2CCNC2)sc1C
growth restoration (qualitative) [2]: Dose-dependent effect

More lines, main results first:

inhibition [1]: inactive
Structure (SMILES): CC(=O)O[C@H]1C(=O)[C@@]2(C)[C@H]([C@H](OC(=O)c3ccccc3)[C@]3(O)C[C@H](OC(=O)[C@H](O)[C@@H](NC(=O)c4ccccc4)c4ccccc4)C(C)=C1C3(C)C)[C@]1(OC(C)=O)CO[C@@H]1C[C@@H]2O

Activity [14]: 49%
Activity [15]: 23%
Activity [16]: 44%
Activity [17]: 77%
IC50 (MDA-MB-231): 81.9 µM
inhibition [18]: Dose-dependent effect
Structure (SMILES): C/C=C(\C)C(=O)O[C@@H]1C[C@@H](C)[C@@](C)(CC/C(C)=C/C(=O)O)[C@@H]2CCC=C(C)[C@]12C
growth restoration (qualitative) [2]: Dose-dependent effect
inhibition [10]: inactive
Activity [11]: 13%
Activity [12]: 89%
Activity [13]: 53%
Activity [5]: 12%
IC50 (WI-38): 100 µM
fold change (FC) [19]: > 2

IC50 (MDA-MB-231): 261 µM
inhibition [7]: inactive
Structure (SMILES): CC(=O)O[C@@H]1C[C@@]2(C)C(C)=CCC[C@@H]2[C@@](C)(CC/C(C)=C/C(=O)O)[C@@H]1C
growth restoration (qualitative) [2]: Dose-dependent effect
inhibition [20]: inactive
Activity [21]: 8%
Activity [22]: 81%
Activity [5]: 49%
Activity [6]: 11%
IC50 (WI-38): 265 µM
fold change (FC) [23]: > 2

IC50 (MDA-MB-231): 4.4 µM
Structure (SMILES): COc1cccc2c1C(=O)c1c(O)c3c(c(O)c1C2=O)C[C@@](O)(C(=O)CO)C[C@@H]3O[C@H]1C[C@H](N)[C@H](O)[C@H](C)O1 [DOXORUBICIN]

inhibition [1]: inactive
Structure (SMILES): CC[C@]1(O)C[C@H]2CN(CCc3c([nH]c4ccccc34)[C@@](C(=O)OC)(c3cc4c(cc3OC)N(C)[C@H]3[C@@](O)(C(=O)OC)[C@H](OC(C)=O)[C@]5(CC)C=CCN6CC[C@]43[C@@H]65)C2)C1
